Reference: ChEMBL document CHEMBL1828603, “Synthesis, antimicrobial activity and possible mechanism of action of 9-bromo-substituted indolizinoquinoline-5,12-dione derivatives” (2011)
Values after ≈ are worked out from the molar mass of the structure shown. Active and inactive are the calls of the source. The rule behind the calls is not given here.

What was measured:
[1] = system: Staphylococcus aureus; experiment: Antimicrobial activity against methicillin-resistant Staphylococcus aureus isolate 82924 by broth microdilution method; type: functional
In short: (§1)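 MRSA clinical isolates from Guangzhou Liuhuaqiao Hospital, China. Tested by two-fold broth dilution in Mueller-Hinton broth from a top concentration of 64 µg/ml. Compound in DMSO was added to culture at 5 × 10^5 cells/ml and serially halved. Plates were incubated at 37 °C overnight with OD600 read-out. MIC came from ≥2 independent experiments.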

[2] = system: Staphylococcus epidermidis; experiment: Antimicrobial activity against Staphylococcus epidermidis ATCC 12228 by two fold microdilution method; type: functional
In short: (§2)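 Two-fold broth microdilution in Mueller-Hinton broth. Compound in DMSO added to bacterial culture at 5 × 10^5 cells/ml, starting at 64 µg/ml, then serially doubled down. Incubated at 37 °C overnight and read as OD600. MIC taken as the minimum inhibitory concentration, obtained in at least two independent experiments.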

[3] = molecular target: DNA gyrase (Staphylococcus aureus) (UniProt P0A0K8+P20831); experiment: Inhibition of Staphylococcus aureus DNA gyrase supercoiling activity using pHOT1 DNA as substrate at 125 uM after 60 mins by agarose gel electrophoretic analysis; type: protein-complex assay
In short: (§3)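 Supercoiling assay with 1 U DNA gyrase (E. coli or S. aureus) and 0.5 µg relaxed pHOT1 DNA in Tris–HCl pH 7.5 buffer (KCl, MgCl2, DTT, spermidine, 1 mM ATP, glycerol, BSA), ± compound, 37 °C for 60 min. Stopped with proteinase K, run on 1% agarose in TAE at 3 V/cm, stained with Gel Red and imaged under UV.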

[4] = system: Staphylococcus aureus; experiment: Antimicrobial activity against methicillin-resistant Staphylococcus aureus isolate 0441 by broth microdilution method; type: functional; in short: as §1
[5] = system: Staphylococcus aureus; experiment: Antimicrobial activity against methicillin-resistant Staphylococcus aureus isolate 071843 by broth microdilution method; type: functional; in short: as §1
[6] = system: Staphylococcus aureus; experiment: Antimicrobial activity against methicillin-resistant Staphylococcus aureus isolate 82896 by broth microdilution method; type: functional; in short: as §1
[7] = system: Salmonella enterica subsp. enterica serovar Paratyphi B; experiment: Antimicrobial activity against Salmonella paratyphi B CMCC 50094 by two fold microdilution method; type: functional
In short: (§4)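 Two-fold serial dilution in Mueller-Hinton broth, starting at 64 µg/ml. Compound was added as a DMSO solution to bacterial culture at 5 × 10^5 cells/ml, then double-diluted. Plates were incubated overnight at 37 °C and OD600 was read. MIC was taken from at least two independent experiments.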

[8] = system: Staphylococcus aureus; experiment: Antimicrobial activity against Staphylococcus aureus ATCC 25923 by two fold microdilution method; type: functional; in short: as §4
[9] = system: Staphylococcus aureus; experiment: Antimicrobial activity against methicillin-resistant Staphylococcus aureus isolate 7365 by broth microdilution method; type: functional; in short: as §1
[10] = system: Escherichia coli; experiment: Inhibition of Escherichia coli DNA gyrase supercoiling activity using pHOT1 DNA as substrate at 1 uM after 60 mins by agarose gel electrophoretic analysis; in short: as §3
[11] = system: Staphylococcus aureus; experiment: Antimicrobial activity against methicillin-resistant Staphylococcus aureus isolate 72754 by broth microdilution method; type: functional; in short: as §1
[12] = system: Streptococcus; experiment: Antimicrobial activity against hemolytic Streptococcus Group B CMCC 32210 by two fold microdilution method; type: functional; in short: as §2
[13] = system: Staphylococcus aureus; experiment: Antimicrobial activity against methicillin-resistant Staphylococcus aureus isolate 80754 by broth microdilution method; type: functional; in short: as §1
[14] = system: Escherichia coli; experiment: Inhibition of Escherichia coli DNA gyrase supercoiling activity using pHOT1 DNA as substrate at 100 uM after 60 mins by agarose gel electrophoretic analysis; in short: as §3
[15] = system: Staphylococcus aureus; experiment: Antimicrobial activity against methicillin-resistant Staphylococcus aureus isolate 83160 by broth microdilution method; type: functional; in short: as §1
[16] = system: Staphylococcus aureus; experiment: Ratio of MIC for vancomycin to compound for methicillin-resistant Staphylococcus aureus ATCC 43300 by broth microdilution method; type: functional
[17] = system: Escherichia coli; experiment: Inhibition of Escherichia coli topoisomerase 4-mediated relaxation of supercoiled pBR322 DNA at 125 uM after 30 mins by agarose gel electrophoretic analysis
In short: (§5)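 Relaxation assay with 1 U Topo IV and 0.5 µg supercoiled pBR322 DNA in HEPES–KOH pH 7.6 buffer (potassium glutamate, magnesium acetate, DTT, 1 mM ATP, BSA), 37 °C for 30 min. Stopped with chloroform/iso-amyl alcohol (24:1), then run on 1% agarose gel in TAE at 5 V/cm.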

[18] = system: Staphylococcus aureus; experiment: Antimicrobial activity against methicillin-resistant Staphylococcus aureus isolate 071410 by broth microdilution method; type: functional; in short: as §1
[19] = system: Candida albicans; experiment: Antifungal activity against Candida albicans ATCC 10231 by two fold microdilution method; type: functional
[20] = system: Staphylococcus aureus; experiment: Antimicrobial activity against methicillin-resistant Staphylococcus aureus isolate 071429 by broth microdilution method; type: functional; in short: as §1
[21] = system: Staphylococcus aureus; experiment: Inhibition of Staphylococcus aureus topoisomerase 4 assessed as decatenation of kDNA at 125 uM after 30 mins by electrophoresis
In short: (§6)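 Decatenation assay with 1 U Topo IV and 200 ng catenated kDNA in HEPES–KOH pH 7.6 buffer (potassium glutamate, magnesium acetate, DTT, 1 mM ATP, BSA), 37 °C for 30 min. Stopped with chloroform/iso-amyl alcohol (24:1), then run on 1% agarose gel in TAE at 10 V/cm.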

[22] = system: Staphylococcus aureus; experiment: Antimicrobial activity against methicillin-resistant Staphylococcus aureus ATCC 43300 by two fold microdilution method; type: functional; in short: as §4
[23] = system: Escherichia coli; experiment: Inhibition of Escherichia coli topoisomerase 4 assessed as decatenation of kDNA at 25 uM after 30 mins by electrophoresis; in short: as §6
[24] = system: Staphylococcus aureus; experiment: Inhibition of Staphylococcus aureus topoisomerase 4-mediated relaxation of supercoiled pBR322 DNA at 25 uM after 30 mins by agarose gel electrophoretic analysis; in short: as §5
[25] = system: Pseudomonas aeruginosa; experiment: Antimicrobial activity against Pseudomonas aeruginosa ATCC 27853 by two fold microdilution method; type: functional; in short: as §2
[26] = system: Enterococcus faecalis; experiment: Antimicrobial activity against Enterococcus faecalis ATCC 29212 by two fold microdilution method; type: functional; in short: as §2
[27] = system: Staphylococcus aureus; experiment: Antimicrobial activity against methicillin-resistant Staphylococcus aureus isolate 82731 by broth microdilution method; type: functional; in short: as §1
[28] = system: Escherichia coli; experiment: Antimicrobial activity against Escherichia coli ATCC 25922 by two fold microdilution method; type: functional; in short: as §2
[29] = system: Staphylococcus aureus; experiment: Inhibition of Staphylococcus aureus topoisomerase 4-mediated relaxation of supercoiled pBR322 DNA at 1 uM after 30 mins by agarose gel electrophoretic analysis; in short: as §5

DNA gyrase (Staphylococcus aureus), sequence (P0A0K8 2-644 limits assumed): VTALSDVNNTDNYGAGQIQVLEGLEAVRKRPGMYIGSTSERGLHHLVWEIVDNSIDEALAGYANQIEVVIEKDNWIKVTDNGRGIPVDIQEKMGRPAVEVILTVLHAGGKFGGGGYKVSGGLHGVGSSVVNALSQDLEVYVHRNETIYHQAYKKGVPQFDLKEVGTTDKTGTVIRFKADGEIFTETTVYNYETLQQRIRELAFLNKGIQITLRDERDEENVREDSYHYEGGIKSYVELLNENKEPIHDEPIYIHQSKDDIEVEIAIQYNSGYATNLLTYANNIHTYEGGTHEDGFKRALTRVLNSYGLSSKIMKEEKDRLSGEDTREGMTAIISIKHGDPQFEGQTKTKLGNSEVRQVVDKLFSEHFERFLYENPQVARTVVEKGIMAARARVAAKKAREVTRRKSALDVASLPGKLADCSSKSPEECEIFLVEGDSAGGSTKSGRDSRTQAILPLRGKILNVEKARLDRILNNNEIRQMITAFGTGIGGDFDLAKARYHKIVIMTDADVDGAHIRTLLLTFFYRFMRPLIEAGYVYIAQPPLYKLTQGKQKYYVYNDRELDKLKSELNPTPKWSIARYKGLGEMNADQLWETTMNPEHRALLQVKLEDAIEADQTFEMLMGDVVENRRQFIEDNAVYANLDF
DNA gyrase (Staphylococcus aureus), sequence (P20831 whole entry partner): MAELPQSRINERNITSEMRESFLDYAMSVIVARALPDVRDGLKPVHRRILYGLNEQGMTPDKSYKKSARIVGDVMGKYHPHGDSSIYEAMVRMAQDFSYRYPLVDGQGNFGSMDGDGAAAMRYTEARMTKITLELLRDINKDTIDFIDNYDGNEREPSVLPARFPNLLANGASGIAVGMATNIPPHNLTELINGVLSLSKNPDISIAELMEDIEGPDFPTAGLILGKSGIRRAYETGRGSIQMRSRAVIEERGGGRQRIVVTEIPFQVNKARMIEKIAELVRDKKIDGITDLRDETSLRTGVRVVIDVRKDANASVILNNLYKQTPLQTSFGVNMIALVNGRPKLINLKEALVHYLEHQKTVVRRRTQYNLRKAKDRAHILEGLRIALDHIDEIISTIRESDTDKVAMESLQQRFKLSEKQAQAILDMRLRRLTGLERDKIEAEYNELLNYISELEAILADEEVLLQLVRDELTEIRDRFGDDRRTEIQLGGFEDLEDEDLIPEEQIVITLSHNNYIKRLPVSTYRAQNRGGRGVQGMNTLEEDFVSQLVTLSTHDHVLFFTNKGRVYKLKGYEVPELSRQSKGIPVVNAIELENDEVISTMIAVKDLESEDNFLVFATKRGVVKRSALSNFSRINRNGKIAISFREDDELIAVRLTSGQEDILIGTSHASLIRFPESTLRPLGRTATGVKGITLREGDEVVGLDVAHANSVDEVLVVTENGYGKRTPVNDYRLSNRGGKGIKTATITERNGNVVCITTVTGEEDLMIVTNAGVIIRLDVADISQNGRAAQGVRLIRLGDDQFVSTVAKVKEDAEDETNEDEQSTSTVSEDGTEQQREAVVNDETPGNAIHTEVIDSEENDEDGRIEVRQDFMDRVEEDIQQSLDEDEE

CCOC(=O)c1c2c(n3cc(Br)ccc13)C(=O)c1ncccc1C2=O
MIC [1]: 0.032 µg/mL (≈ 0.0802 µM) | MIC [2]: 0.063 µg/mL (≈ 0.158 µM) | inhibition [3]: inactive | MIC [4]: 0.032 µg/mL (≈ 0.0802 µM) | MIC [5]: 0.016 µg/mL (≈ 0.0401 µM) | MIC [6]: 0.032 µg/mL (≈ 0.0802 µM) | MIC [7]: 64 µg/mL (≈ 160 µM) | MIC [8]: 0.063 µg/mL (≈ 0.158 µM) | MIC [9]: 0.063 µg/mL (≈ 0.158 µM) | inhibition [10]: 78% | MIC [11]: 0.016 µg/mL (≈ 0.0401 µM) | MIC [12]: 0.031 µg/mL (≈ 0.0777 µM) | MIC [13]: 0.063 µg/mL (≈ 0.158 µM) | inhibition [14]: 98% | MIC [15]: 0.016 µg/mL (≈ 0.0401 µM) | Ratio [16]: 16 | inhibition [17]: inactive | MIC [18]: 0.032 µg/mL (≈ 0.0802 µM) | MIC [19]: > 64 µg/mL | MIC [20]: 0.016 µg/mL (≈ 0.0401 µM) | inhibition [21]: 84% | MIC [22]: 0.063 µg/mL (≈ 0.158 µM) | inhibition [23]: Active | inhibition [24]: Active | MIC [25]: > 64 µg/mL | MIC [26]: 0.016 µg/mL (≈ 0.0401 µM) | MIC [27]: 0.016 µg/mL (≈ 0.0401 µM) | MIC [28]: > 64 µg/mL | inhibition [29]: Active
